The results in this text go back to ChEMBL document CHEMBL1154591, “Synthesis and in vitro microbiological evaluation of novel 4-aryl-5-isopropoxycarbonyl-6-methyl-3,4-dihydropyrimidinones” (2010).

Molecules are shown by their SMILES. In brackets after ≈: the same amount, converted by molar mass.

One test deals with Staphylococcus aureus. Nature of the test: Antibacterial activity against Staphylococcus aureus after 24 hrs by two fold serial dilution technique. In kind it is functional. In short, it runs like this:
(§1)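 Twofold serial broth dilution in nutrient broth. Compounds were taken up in DMSO as 1 mg/ml stocks, and 0.2 ml of stock was added to 1.8 ml of seeded broth for the first dilution, giving six dilutions in all. Seeded broth came from 24 h nutrient agar cultures, with a final inoculum of 10⁵ cfu/ml at pH 7.4 ± 0.2. Tubes were incubated at 37 ± 1 °C, and MIC was read visually after 24 h. Broth-only and solvent controls were included.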

Another test has as its system Escherichia coli. Nature of the test: Antibacterial activity against Escherichia coli after 24 hrs by two fold serial dilution technique. In kind it is functional. In a few lines: as §1
A further test concerns Klebsiella pneumoniae. In words: Antibacterial activity against Klebsiella pneumoniae after 24 hrs by two fold serial dilution technique. In kind it is functional. In short, it runs like this:
as §1

A further test deals with Pseudomonas aeruginosa. In words: Antibacterial activity against Pseudomonas aeruginosa after 24 hrs by two fold serial dilution technique. In kind it is functional. In a few lines:
as §1

The subject of another test is Salmonella typhi. In words: Antibacterial activity against Salmonella typhi after 24 hrs by two fold serial dilution technique. In kind it is functional, Salmonella enterica subsp. enterica serovar Typhi. The note with it: Salmonella enterica. In short, it runs like this: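 Twofold serial broth dilution in nutrient broth. Compounds dissolved in DMSO as 1 mg/ml stocks; 0.2 ml added to 1.8 ml seeded broth, then serially diluted to six dilutions. Inoculum from 24 h nutrient agar cultures, final 10⁵ cfu/ml, pH 7.4 ± 0.2. Incubated at 37 ± 1 °C; MIC read visually at 24 h. Seeded-broth and solvent controls; ciprofloxacin standard.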

The subject of the next test is Candida albicans. In words: Antifungal activity against Candida albicans after 72 to 96 hrs by two fold serial dilution technique. The class given is functional. In a few lines: (§2)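 Twofold serial dilution in Sabouraud's dextrose broth. Compounds were taken up in DMSO as 1 mg/ml stocks, and 0.2 ml of stock was added to 1.8 ml of seeded broth for the first dilution, giving six dilutions. Seeded broth came from 24 h to 7-day Sabouraud's agar slant cultures, with a final inoculum of 1.1–1.5 × 10² cfu/ml. Tubes were incubated at 28 ± 1 °C for 72–96 h, and MIC was read visually. Broth-only and solvent controls were included.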

The subject of the next test is Aspergillus flavus. Nature of the test: Antifungal activity against Aspergillus flavus after 72 to 96 hrs by two fold serial dilution technique. In kind it is functional. In short, it runs like this:
as §2

For the next test, the system named is Rhizopus. In words: Antifungal activity against Rhizopus after 72 to 96 hrs by two fold serial dilution technique. In kind it is functional. In a few lines:
as §2

A further test deals with Mucor. In words: Antifungal activity against Mucor after 72 to 96 hrs by two fold serial dilution technique. In kind it is functional. In short, it runs like this:
as §2

`CC1=C(C(=O)OC(C)C)C(c2ccccc2)NC(=S)N1` (stereo not drawn): the MIC in the test on Staphylococcus aureus was determined as 50 µg/mL (≈ 172 µM); with Escherichia coli it was 200 µg/mL (≈ 689 µM); against Klebsiella pneumoniae, 100 µg/mL (≈ 344 µM); against Pseudomonas aeruginosa it was 50 µg/mL (≈ 172 µM); in the test on Salmonella typhi, 100 µg/mL (≈ 344 µM); with Candida albicans, 50 µg/mL (≈ 172 µM). For the same compound, the figures for the MIC in the test with Aspergillus flavus, with Rhizopus and in the test with Mucor were 100 µg/mL (≈ 344 µM), 100 µg/mL (≈ 344 µM) and 50 µg/mL (≈ 172 µM), respectively.
In the case of `CC1=C(C(=O)OC(C)C)C(c2ccccc2)NC(=O)N1` (stereo not drawn), the MIC was 200 µg/mL (≈ 729 µM) against Staphylococcus aureus; 200 µg/mL (≈ 729 µM) with Escherichia coli; 200 µg/mL (≈ 729 µM) with Klebsiella pneumoniae; 100 µg/mL (≈ 365 µM) against Pseudomonas aeruginosa; 200 µg/mL (≈ 729 µM) with Salmonella typhi; 100 µg/mL (≈ 365 µM) against Candida albicans. Further, the minimal inhibitory concentration (MIC) in the test with Rhizopus and against Mucor was 200 µg/mL (≈ 729 µM) in each case.
For the compound `COc1ccc(C2NC(=O)NC(C)=C2C(=O)OC(C)C)cc1` (stereo not drawn), the MIC came out at 50 µg/mL (≈ 164 µM) against Staphylococcus aureus; 100 µg/mL (≈ 329 µM) in the test on Escherichia coli; 100 µg/mL (≈ 329 µM) with Klebsiella pneumoniae; 50 µg/mL (≈ 164 µM) in the test with Pseudomonas aeruginosa; 50 µg/mL (≈ 164 µM) against Salmonella typhi; 50 µg/mL (≈ 164 µM) in the test on Candida albicans. Also, the MIC with Aspergillus flavus was found to be 100 µg/mL (≈ 329 µM); against Rhizopus it was 50 µg/mL (≈ 164 µM); with Mucor, 50 µg/mL (≈ 164 µM).
Take `CC1=C(C(=O)OC(C)C)C(c2ccc(C)cc2)NC(=O)N1` (stereo not drawn): the MIC amounted to 100 µg/mL (≈ 347 µM) in the test on Staphylococcus aureus; 100 µg/mL (≈ 347 µM) in the test on Escherichia coli; 100 µg/mL (≈ 347 µM) in the test with Klebsiella pneumoniae; 50 µg/mL (≈ 173 µM) in the test on Pseudomonas aeruginosa; 100 µg/mL (≈ 347 µM) in the test on Salmonella typhi; 50 µg/mL (≈ 173 µM) against Candida albicans. Moreover, the figures for the MIC with Aspergillus flavus, against Rhizopus and against Mucor were 200 µg/mL (≈ 694 µM), 50 µg/mL (≈ 173 µM) and 50 µg/mL (≈ 173 µM), respectively.
As to `CC1=C(C(=O)OC(C)C)C(c2ccc(F)cc2)NC(=O)N1` (stereo not drawn), the MIC in the test with Staphylococcus aureus was 12.5 µg/mL (≈ 42.8 µM); against Escherichia coli, 25 µg/mL (≈ 85.5 µM); with Klebsiella pneumoniae it was 25 µg/mL (≈ 85.5 µM); in the test on Pseudomonas aeruginosa, 12.5 µg/mL (≈ 42.8 µM); against Salmonella typhi, 12.5 µg/mL (≈ 42.8 µM); against Candida albicans, 12.5 µg/mL (≈ 42.8 µM). Further, the figures for the MIC against Aspergillus flavus, against Rhizopus and against Mucor were 25 µg/mL (≈ 85.5 µM), 12.5 µg/mL (≈ 42.8 µM) and 25 µg/mL (≈ 85.5 µM), respectively.
Turning to `CC1=C(C(=O)OC(C)C)C(c2ccc(Cl)cc2)NC(=O)N1` (stereo not drawn), the MIC was 25 µg/mL (≈ 81 µM) against Staphylococcus aureus; 50 µg/mL (≈ 162 µM) with Escherichia coli; 50 µg/mL (≈ 162 µM) with Klebsiella pneumoniae; 25 µg/mL (≈ 81 µM) in the test with Pseudomonas aeruginosa; 25 µg/mL (≈ 81 µM) in the test with Salmonella typhi; 25 µg/mL (≈ 81 µM) with Candida albicans. The MIC in the test on Aspergillus flavus worked out at 100 µg/mL (≈ 324 µM); in the test with Rhizopus, 25 µg/mL (≈ 81 µM); against Mucor it was 50 µg/mL (≈ 162 µM).
In the case of `CC1=C(C(=O)OC(C)C)C(c2ccc([N+](=O)[O-])cc2)NC(=O)N1` (stereo not drawn), the MIC against Staphylococcus aureus, in the test on Escherichia coli, against Klebsiella pneumoniae, against Pseudomonas aeruginosa, in the test with Salmonella typhi and in the test on Candida albicans was 12.5 µg/mL (≈ 39.1 µM) throughout. The results for the MIC with Aspergillus flavus, against Rhizopus and in the test with Mucor were 25 µg/mL (≈ 78.3 µM), 12.5 µg/mL (≈ 39.1 µM) and 12.5 µg/mL (≈ 39.1 µM), respectively.
Take `CC1=C(C(=O)OC(C)C)C(c2ccccc2Cl)NC(=O)N1` (stereo not drawn): the MIC against Staphylococcus aureus was found to be 25 µg/mL (≈ 81 µM); in the test with Escherichia coli, 50 µg/mL (≈ 162 µM); with Klebsiella pneumoniae, 50 µg/mL (≈ 162 µM); with Pseudomonas aeruginosa, 25 µg/mL (≈ 81 µM); in the test on Salmonella typhi it was 25 µg/mL (≈ 81 µM); against Candida albicans it was 25 µg/mL (≈ 81 µM). Moreover, the MIC with Aspergillus flavus came to 100 µg/mL (≈ 324 µM); in the test on Rhizopus, 50 µg/mL (≈ 162 µM); against Mucor it was 50 µg/mL (≈ 162 µM).
Turning to `C[C@@H]1[C@H](O)[C@@H](C)/C=C/C=C/C=C/C=C/C=C/C=C/C=C/[C@H](O[C@@H]2O[C@H](C)[C@@H](O)[C@H](N)[C@@H]2O)C[C@@H]2O[C@](O)(C[C@@H](O)C[C@@H](O)[C@H](O)CC[C@@H](O)C[C@@H](O)CC(=O)O[C@H]1C)C[C@H](O)[C@H]2C(=O)O` [AMPHOTERICIN B], the MIC worked out at 25 µg/mL (≈ 27.1 µM) against Candida albicans, 50 µg/mL (≈ 54.1 µM) against Aspergillus flavus, 25 µg/mL (≈ 27.1 µM) in the test on Rhizopus and 50 µg/mL (≈ 54.1 µM) in the test on Mucor.
As to `O=C(O)c1cn(C2CC2)c2cc(N3CCNCC3)c(F)cc2c1=O` [CIPROFLOXACIN], the MIC in the test with Escherichia coli worked out at 25 µg/mL (≈ 75.4 µM); against Klebsiella pneumoniae, 25 µg/mL (≈ 75.4 µM); against Salmonella typhi it was 50 µg/mL (≈ 151 µM).

One may read the MIC as the lowest concentration that inhibits growth of the organism.
